Results from ChEMBL document CHEMBL1148654, “DNA binding affinity of bisguanidine and bis(2-aminoimidazoline) derivatives with in vivo antitrypanosomal activity” (J Med Chem, 2006).
Calls of active or inactive are those of the source. The calls are words filed in the database; no cut-off is given here.

Assays:
[1] = tested on: Nucleic Acid; assay: Binding affinity to Trypanosoma brucei rhodesiense DNA; format: nucleic-acid assay
[2] = tested on: Trypanosoma brucei brucei; assay: Activity against Trypanosoma brucei brucei STIB795 in infected NMRI mouse at 20 mg/kg, ip; format: functional, organism-based; parameters: dose 20 mg/kg
Procedure, shortened: (§1)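 Mice infected ip with 1 × 10^5 (STIB 795) or 2 × 10^4 (STIB 900) bloodstream forms, in groups of four. Dosed ip once daily on days 3–6, with an untreated control group. Parasitemia checked every second day to day 14, then twice weekly to day 60. Deaths recorded for mean survival time. Cured means surviving and aparasitemic at 60 days.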

[3] = tested on: Trypanosoma brucei brucei; assay: Antitrypanosomal activity against trypomastigotes of AT1 wild type Trypanosoma brucei brucei 427; format: functional, organism-based
[4] = tested on: Trypanosoma brucei rhodesiense; assay: Activity against Trypanosoma brucei rhodesiense STIB900 in infected NMRI mouse at 20 mg/kg, ip; format: functional, organism-based; parameters: dose 20 mg/kg; procedure, shortened: as §1
[5] = tested on: Trypanosoma brucei brucei; assay: Antitrypanosomal activity against trypomastigotes of AT1 knockout Trypanosoma brucei brucei 427; format: functional, organism-based
[6] = tested on: Trypanosoma brucei; assay: Activity against Trypanosoma brucei GVR35 in infected NMRI mouse at 20 mg/kg, ip; format: functional, organism-based; parameters: dose 20 mg/kg
[7] = tested on: Trypanosoma brucei; assay: Activity against Trypanosoma brucei GVR35 in infected NMRI mouse at 40 mg/kg, ip; format: functional, organism-based; parameters: dose 40 mg/kg
[8] = tested on: Trypanosoma brucei brucei; assay: Activity against Trypanosoma brucei brucei STIB795 in infected NMRI mouse at 10 mg/kg, ip; format: functional, organism-based; parameters: dose 10 mg/kg; procedure, shortened: as §1

Activity [1] | SMILES | Activity [2] | other results
inactive | O=S(=O)(c1ccc(NC2=NCCN2)cc1)c1ccc(NC2=NCCN2)cc1 |  | 
 | CC(C)(C)OC(=O)N1CC[N+](C(=O)OC(C)(C)C)=C1Nc1ccc(Nc2ccc(NC3=[N+](C(=O)OC(C)(C)C)CCN3C(=O)OC(C)(C)C)cc2)cc1 | inactive | 
Active | c1cc(Nc2ccc(NC3=NCCN3)cc2)ccc1NC1=NCCN1 | Active | IC50 [3]: 63.7 nM; Activity [4]: Active; IC50 [5]: 162 nM; Activity [6]: inactive
inactive | N=C(N)Nc1ccc(S(=O)(=O)c2ccc(NC(=N)N)cc2)cc1 |  | 
Active | c1cc(N2CCN(c3ccc(NC4=NCCN4)cc3)CC2)ccc1NC1=NCCN1 | Toxic | 
Active | N=C(N)Nc1ccc(C(=O)c2ccc(NC(=N)N)cc2)cc1 |  | 
Active | N=C(N)Nc1ccc(Cc2ccc(NC(=N)N)cc2)cc1 |  | 
 | N=C(N)c1ccc(/N=N/Nc2ccc(C(=N)N)cc2)cc1 |  | Activity [7]: inactive
Active | N=C(N)Nc1ccc(Nc2ccc(NC(=N)N)cc2)cc1 | Active | IC50 [3]: 3 nM; IC50 [5]: 2.2 nM
Active | c1cc(NC2=NCCN2)ccc1Cc1ccc(NC2=NCCN2)cc1 |  | 
Active | N=C(N)Nc1ccc(N2CCN(c3ccc(NC(=N)N)cc3)CC2)cc1 |  | 
 | N=C(N)Nc1ccc(CCCCCCCCc2ccc(NC(=N)N)cc2)cc1 |  | Activity [8]: inactive
Active | N=C(N)c1ccc(OCCCCCOc2ccc(C(=N)N)cc2)cc1 |  | 
